Data as given in ChEMBL document CHEMBL2375313, “Synthesis, in vitro antitumor evaluation and DNA-binding study of novel tetrahydroquinolines and some derived tricyclic and tetracyclic ring systems” (Eur J Med Chem, 2013).

What was measured:
Type in all cases: functional
HOP-92 = assay: Cytotoxicity against human HOP92 cells assessed as growth inhibition at 10 uM after 48 hrs by sulphorhodamine B assay; conditions: HOP-92, 48 h, read-out: GI
How it was run: (§1)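 NCI-60 one-dose screen per the NCI Drug Evaluation Branch protocol. Cells given a single 10 µM concentration with 48 h continuous exposure. Growth estimated by sulphorhodamine B protein assay. Result expressed as percentage growth inhibition relative to untreated growth.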

NCI-H23 = assay: Cytotoxicity against human NCI-H23 cells assessed as growth inhibition at 10 uM after 48 hrs by sulphorhodamine B assay; conditions: NCI-H23, 48 h, read-out: GI; how it was run: as §1
[1] = Cytotoxicity against human EKVX cells assessed as growth inhibition at 10 uM after 48 hrs by sulphorhodamine B assay; conditions: read-out: GI; how it was run: as §1
A549 = assay: Cytotoxicity against human A549 cells assessed as growth inhibition at 10 uM after 48 hrs by sulphorhodamine B assay; conditions: A549, 48 h, read-out: GI; how it was run: as §1
NCI/ADR-RES = assay: Cytotoxicity against human NCI/ADR-RES cells assessed as growth inhibition at 10 uM after 48 hrs by sulphorhodamine B assay; conditions: read-out: GI; how it was run: as §1
SNB-75 = assay: Cytotoxicity against human SNB75 cells assessed as growth inhibition at 10 uM after 48 hrs by sulphorhodamine B assay; conditions: SNB-75, 48 h, read-out: GI; how it was run: as §1
U-251 = assay: Cytotoxicity against human U251 cells assessed as growth inhibition at 10 uM after 48 hrs by sulphorhodamine B assay; conditions: U-251, 48 h, read-out: GI; how it was run: as §1
SNB-19 = assay: Cytotoxicity against human SNB19 cells assessed as growth inhibition at 10 uM after 48 hrs by sulphorhodamine B assay; conditions: SNB-19, 48 h, read-out: GI; how it was run: as §1
SF-295 = assay: Cytotoxicity against human SF295 cells assessed as growth inhibition at 10 uM after 48 hrs by sulphorhodamine B assay; conditions: SF-295, 48 h, read-out: GI; how it was run: as §1
DU-145 = assay: Cytotoxicity against human DU145 cells assessed as growth inhibition at 10 uM after 48 hrs by sulphorhodamine B assay; conditions: DU-145, 48 h, read-out: GI; how it was run: as §1
SF-268 = assay: Cytotoxicity against human SF268 cells assessed as growth inhibition at 10 uM after 48 hrs by sulphorhodamine B assay; conditions: SF-268, 48 h, read-out: GI; how it was run: as §1
PC-3 = assay: Cytotoxicity against human PC3 cells assessed as growth inhibition at 10 uM after 48 hrs by sulphorhodamine B assay; conditions: PC-3, 48 h, read-out: GI; how it was run: as §1
UACC-62 = assay: Cytotoxicity against human UACC62 cells assessed as growth inhibition at 10 uM after 48 hrs by sulphorhodamine B assay; conditions: UACC-62, 48 h, read-out: GI; how it was run: as §1
SK-MEL-2 = assay: Cytotoxicity against human SK-MEL-2 cells assessed as growth inhibition at 10 uM after 48 hrs by sulphorhodamine B assay; conditions: SK-MEL-2, 48 h, read-out: GI; how it was run: as §1
SK-MEL-5 = assay: Cytotoxicity against human SK-MEL-5 cells assessed as growth inhibition at 10 uM after 48 hrs by sulphorhodamine B assay; conditions: SK-MEL-5, 48 h, read-out: GI; how it was run: as §1
M14 = assay: Cytotoxicity against human M14 cells assessed as growth inhibition at 10 uM after 48 hrs by sulphorhodamine B assay; conditions: M14, 48 h, read-out: GI; how it was run: as §1
LOX IMVI = assay: Cytotoxicity against human LOXIMVI cells assessed as growth inhibition at 10 uM after 48 hrs by sulphorhodamine B assay; conditions: read-out: GI; how it was run: as §1
UO-31 = assay: Cytotoxicity against human UO31 cells assessed as growth inhibition at 10 uM after 48 hrs by sulphorhodamine B assay; conditions: UO-31, 48 h, read-out: GI; how it was run: as §1
CAKI-1 = assay: Cytotoxicity against human Caki1 cells assessed as growth inhibition at 10 uM after 48 hrs by sulphorhodamine B assay; conditions: CAKI-1, 48 h, read-out: GI; how it was run: as §1
RXF 393 = assay: Cytotoxicity against human RXF393 cells assessed as growth inhibition at 10 uM after 48 hrs by sulphorhodamine B assay; conditions: RXF 393, 48 h, read-out: GI; how it was run: as §1
ACHN = assay: Cytotoxicity against human ACHN cells assessed as growth inhibition at 10 uM after 48 hrs by sulphorhodamine B assay; conditions: read-out: GI; how it was run: as §1
SR = assay: Cytotoxicity against human SR cells assessed as growth inhibition at 10 uM after 48 hrs by sulphorhodamine B assay; conditions: read-out: GI; how it was run: as §1
A498 = assay: Cytotoxicity against human A498 cells assessed as growth inhibition at 10 uM after 48 hrs by sulphorhodamine B assay; conditions: A498, 48 h, read-out: GI; how it was run: as §1
RPMI-8226 = assay: Cytotoxicity against human RPMI8226 cells assessed as growth inhibition at 10 uM after 48 hrs by sulphorhodamine B assay; conditions: RPMI-8226, 48 h, read-out: GI; how it was run: as §1
MOLT-4 = assay: Cytotoxicity against human MOLT4 cells assessed as growth inhibition at 10 uM after 48 hrs by sulphorhodamine B assay; conditions: MOLT-4, 48 h, read-out: GI; how it was run: as §1
K562 = assay: Cytotoxicity against human K562 cells assessed as growth inhibition at 10 uM after 48 hrs by sulphorhodamine B assay; conditions: K562, 48 h, read-out: GI; how it was run: as §1
HL-60(TB) = assay: Cytotoxicity against human HL-60(TB) cells assessed as growth inhibition at 10 uM after 48 hrs by sulphorhodamine B assay; conditions: HL-60, 48 h, read-out: GI
How it was run: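 NCI-60 one-dose primary screen run to the Drug Evaluation Branch protocol. Cells are exposed to a single 10 µM concentration for 48 h continuously, and growth is read by SRB protein assay. Data are reported as percent growth of treated cells, expressed as % growth inhibition.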

SK-OV-3 = assay: Cytotoxicity against human SKOV3 cells assessed as growth inhibition at 10 uM after 48 hrs by sulphorhodamine B assay; conditions: SK-OV-3, 48 h, read-out: GI; how it was run: as §1
CCRF-CEM = assay: Cytotoxicity against human CCRF-CEM cells assessed as growth inhibition at 10 uM after 48 hrs by sulphorhodamine B assay; conditions: read-out: GI; how it was run: as §1
OVCAR-5 = assay: Cytotoxicity against human OVCAR5 cells assessed as growth inhibition at 10 uM after 48 hrs by sulphorhodamine B assay; conditions: OVCAR-5, 48 h, read-out: GI; how it was run: as §1
OVCAR-4 = assay: Cytotoxicity against human OVCAR4 cells assessed as growth inhibition at 10 uM after 48 hrs by sulphorhodamine B assay; conditions: OVCAR-4, 48 h, read-out: GI; how it was run: as §1
IGROV-1 = assay: Cytotoxicity against human IGROV1 cells assessed as growth inhibition at 10 uM after 48 hrs by sulphorhodamine B assay; conditions: IGROV-1, 48 h, read-out: GI; how it was run: as §1
T47D = assay: Cytotoxicity against human T47D cells assessed as growth inhibition at 10 uM after 48 hrs by sulphorhodamine B assay; conditions: read-out: GI; how it was run: as §1
Hs-578T = assay: Cytotoxicity against human Hs578T cells assessed as growth inhibition at 10 uM after 48 hrs by sulphorhodamine B assay; conditions: read-out: GI; how it was run: as §1
NCI-H522 = assay: Cytotoxicity against human NCI-H522 cells assessed as growth inhibition at 10 uM after 48 hrs by sulphorhodamine B assay; conditions: NCI-H522, 48 h, read-out: GI; how it was run: as §1
HT-29 = assay: Cytotoxicity against human HT-29 cells assessed as growth inhibition at 10 uM after 48 hrs by sulphorhodamine B assay; conditions: HT-29, 48 h, read-out: GI; how it was run: as §1
MCF7 = assay: Cytotoxicity against human MCF7 cells assessed as growth inhibition at 10 uM after 48 hrs by sulphorhodamine B assay; conditions: MCF7, 48 h, read-out: GI; how it was run: as §1
MDA-MB-435 = assay: Cytotoxicity against human MDA-MB-435 cells assessed as growth inhibition at 10 uM after 48 hrs by sulphorhodamine B assay; conditions: MDA-MB-435, 48 h, read-out: GI; how it was run: as §1
HCT-15 = assay: Cytotoxicity against human HCT15 cells assessed as growth inhibition at 10 uM after 48 hrs by sulphorhodamine B assay; conditions: HCT-15, 48 h, read-out: GI; how it was run: as §1
MDA-MB-468 = assay: Cytotoxicity against human MDA-MB-468 cells assessed as growth inhibition at 10 uM after 48 hrs by sulphorhodamine B assay; conditions: MDA-MB-468, 48 h, read-out: GI; how it was run: as §1
HCT-116 = assay: Cytotoxicity against human HCT116 cells assessed as growth inhibition at 10 uM after 48 hrs by sulphorhodamine B assay; conditions: HCT-116, 48 h, read-out: GI; how it was run: as §1

With COc1ccc(-c2c3c(nc4nc(C)[nH]c(=O)c24)C(C)CCC3)cc1 (stereo unspecified) as the molecule, how does the inhibition of growth at 10 µM (HOP-92) read?
Its inhibition of growth at 10 µM is 21.3%.

What about the inhibition of growth at 10 µM (NCI-H23) of the same molecule?
The inhibition of growth at 10 µM was less than 10%.

What about the inhibition of growth at 10 µM [1] of the same molecule?
Its inhibition of growth at 10 µM is less than 10%.

What about the inhibition of growth at 10 µM (A549) of the same molecule?
The inhibition of growth at 10 µM was 10%.

What about the inhibition of growth at 10 µM (NCI/ADR-RES) of the same molecule?
The inhibition of growth at 10 µM was less than 10%.

And the inhibition of growth at 10 µM (SNB-75)?
Its inhibition of growth at 10 µM is less than 10%.

And the inhibition of growth at 10 µM (U-251)?
The inhibition of growth at 10 µM was less than 10%.

What about the inhibition of growth at 10 µM (SNB-19) of the same molecule?
The inhibition of growth at 10 µM was less than 10%.

What about the inhibition of growth at 10 µM (SF-295) of the same molecule?
The inhibition of growth at 10 µM was less than 10%.

What about the inhibition of growth at 10 µM (DU-145) of the same molecule?
The inhibition of growth at 10 µM was less than 10%.

What about the inhibition of growth at 10 µM (SF-268) of the same molecule?
The inhibition of growth at 10 µM was less than 10%.

And the inhibition of growth at 10 µM (PC-3)?
The inhibition of growth at 10 µM was 14.2%.

What about the inhibition of growth at 10 µM (UACC-62) of the same molecule?
The inhibition of growth at 10 µM was 14.8%.

And the inhibition of growth at 10 µM (SK-MEL-2)?
The inhibition of growth at 10 µM was less than 10%.

What about the inhibition of growth at 10 µM (SK-MEL-5) of the same molecule?
The inhibition of growth at 10 µM was 13.6%.

What about the inhibition of growth at 10 µM (M14) of the same molecule?
The inhibition of growth at 10 µM was less than 10%.

And the inhibition of growth at 10 µM (LOX IMVI)?
The inhibition of growth at 10 µM was 17.3%.

And the inhibition of growth at 10 µM (UO-31)?
Its inhibition of growth at 10 µM is less than 10%.

And the inhibition of growth at 10 µM (CAKI-1)?
Its inhibition of growth at 10 µM is less than 10%.

And the inhibition of growth at 10 µM (RXF 393)?
The inhibition of growth at 10 µM was 12.5%.

And the inhibition of growth at 10 µM (ACHN)?
The inhibition of growth at 10 µM was 11.3%.

And the inhibition of growth at 10 µM (SR)?
Its inhibition of growth at 10 µM is 46.8%.

What about the inhibition of growth at 10 µM (A498) of the same molecule?
The inhibition of growth at 10 µM was less than 10%.

What about the inhibition of growth at 10 µM (RPMI-8226) of the same molecule?
Its inhibition of growth at 10 µM is 21.8%.

And the inhibition of growth at 10 µM (MOLT-4)?
The inhibition of growth at 10 µM was 23.3%.

And the inhibition of growth at 10 µM (K562)?
The inhibition of growth at 10 µM was 11.2%.

And the inhibition of growth at 10 µM (HL-60(TB))?
The inhibition of growth at 10 µM was less than 10%.

And the inhibition of growth at 10 µM (SK-OV-3)?
Its inhibition of growth at 10 µM is less than 10%.

What about the inhibition of growth at 10 µM (CCRF-CEM) of the same molecule?
The inhibition of growth at 10 µM was 16.5%.

And the inhibition of growth at 10 µM (OVCAR-5)?
Its inhibition of growth at 10 µM is 11.4%.

What about the inhibition of growth at 10 µM (OVCAR-4) of the same molecule?
Its inhibition of growth at 10 µM is less than 10%.

And the inhibition of growth at 10 µM (IGROV-1)?
The inhibition of growth at 10 µM was less than 10%.

What about the inhibition of growth at 10 µM (T47D) of the same molecule?
The inhibition of growth at 10 µM was 18.2%.

What about the inhibition of growth at 10 µM (Hs-578T) of the same molecule?
Its inhibition of growth at 10 µM is less than 10%.

What about the inhibition of growth at 10 µM (NCI-H522) of the same molecule?
Its inhibition of growth at 10 µM is 22%.

And the inhibition of growth at 10 µM (HT-29)?
Its inhibition of growth at 10 µM is less than 10%.

What about the inhibition of growth at 10 µM (MCF7) of the same molecule?
Its inhibition of growth at 10 µM is less than 10%.

And the inhibition of growth at 10 µM (MDA-MB-435)?
The inhibition of growth at 10 µM was 19%.

What about the inhibition of growth at 10 µM (HCT-15) of the same molecule?
The inhibition of growth at 10 µM was 11%.

What about the inhibition of growth at 10 µM (MDA-MB-468) of the same molecule?
The inhibition of growth at 10 µM was less than 10%.

And the inhibition of growth at 10 µM (HCT-116)?
Its inhibition of growth at 10 µM is less than 10%.
